Data from ChEMBL document CHEMBL1148329, “Synthesis and structure-activity studies on N-[5-(1H-imidazol-4-yl)-5,6,7,8-tetrahydro-1-naphthalenyl]methanesulfonamide, an imidazole-containing alpha(1A)-adrenoceptor agonist” (J Med Chem, 2004).

How the values were obtained:
Canis familiaris [1] = test: Uroselectivity was determined by measuring effective dose required for 20 mmHg increase of mean arterial pressure (MAP) in vivo in dog; format: functional, Canis lupus familiaris, Artery
Procedure, shortened: (§1)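 Dog model recording intraurethral pressure (IUP) and mean arterial pressure (MAP) simultaneously. Increasing iv doses given, maximal effect of each dose taken. Doses giving a 5 mmHg rise in IUP (ED Δ5) or 20 mmHg rise in MAP (ED Δ20) were calculated, in nmol/kg ± SEM, n ≥ 4 (2 or 3 where footnoted).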

[2] = molecular target: T1, Alpha-1A adrenergic receptor (Oryctolagus cuniculus) (UniProt O02824); test: Efficacy relative to phenylephrine (PE) to constrict tissue containing the alpha-1A adrenergic receptor in rabbit urethra; format: functional, tissue-based
T1 sequence (whole entry): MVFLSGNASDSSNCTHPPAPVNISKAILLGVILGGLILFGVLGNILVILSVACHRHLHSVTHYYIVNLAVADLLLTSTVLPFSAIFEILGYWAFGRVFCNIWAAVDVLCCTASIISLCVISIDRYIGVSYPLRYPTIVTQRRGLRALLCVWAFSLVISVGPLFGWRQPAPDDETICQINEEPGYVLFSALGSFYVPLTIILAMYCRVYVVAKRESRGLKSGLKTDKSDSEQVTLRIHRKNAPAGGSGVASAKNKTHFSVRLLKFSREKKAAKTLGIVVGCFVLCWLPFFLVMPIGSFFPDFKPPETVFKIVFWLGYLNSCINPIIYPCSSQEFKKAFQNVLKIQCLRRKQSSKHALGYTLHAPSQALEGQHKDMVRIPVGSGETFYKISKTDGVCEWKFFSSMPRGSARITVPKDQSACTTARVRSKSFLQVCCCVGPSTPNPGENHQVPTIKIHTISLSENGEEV
Procedure, shortened: (§2)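 α1-agonist dose–response curves in isolated tissue: rabbit urethra (α1A), rat spleen (α1B), rat aorta (α1D). Agonist potency and efficacy read from the concentration–response curves.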

[3] = molecular target: T2, Alpha-2A adrenergic receptor (Rattus norvegicus) (UniProt P22909); test: Efficacy relative to clonidine to constrict tissue containing the alpha-2A adrenergic receptor in rat prostatic vas deferens
T2 sequence (whole entry): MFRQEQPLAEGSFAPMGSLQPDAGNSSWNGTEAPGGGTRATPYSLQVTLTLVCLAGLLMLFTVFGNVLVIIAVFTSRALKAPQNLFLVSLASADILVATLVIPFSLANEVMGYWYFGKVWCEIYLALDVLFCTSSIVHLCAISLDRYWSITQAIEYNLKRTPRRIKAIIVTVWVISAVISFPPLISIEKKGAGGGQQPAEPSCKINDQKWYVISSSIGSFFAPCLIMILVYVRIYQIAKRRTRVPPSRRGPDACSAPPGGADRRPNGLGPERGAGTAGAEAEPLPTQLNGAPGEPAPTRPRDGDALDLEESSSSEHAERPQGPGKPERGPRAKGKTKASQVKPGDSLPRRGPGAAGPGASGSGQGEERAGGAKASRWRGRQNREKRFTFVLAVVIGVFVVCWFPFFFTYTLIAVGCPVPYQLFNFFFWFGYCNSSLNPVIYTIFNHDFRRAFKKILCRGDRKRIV

[4] = molecular target: T3, Alpha-2A adrenergic receptor (Homo sapiens, UniProt P08913); test: In vitro binding affinity towards alpha-2A adrenergic receptor of human clone in radioligand binding assay
T3 sequence (P08913 whole entry): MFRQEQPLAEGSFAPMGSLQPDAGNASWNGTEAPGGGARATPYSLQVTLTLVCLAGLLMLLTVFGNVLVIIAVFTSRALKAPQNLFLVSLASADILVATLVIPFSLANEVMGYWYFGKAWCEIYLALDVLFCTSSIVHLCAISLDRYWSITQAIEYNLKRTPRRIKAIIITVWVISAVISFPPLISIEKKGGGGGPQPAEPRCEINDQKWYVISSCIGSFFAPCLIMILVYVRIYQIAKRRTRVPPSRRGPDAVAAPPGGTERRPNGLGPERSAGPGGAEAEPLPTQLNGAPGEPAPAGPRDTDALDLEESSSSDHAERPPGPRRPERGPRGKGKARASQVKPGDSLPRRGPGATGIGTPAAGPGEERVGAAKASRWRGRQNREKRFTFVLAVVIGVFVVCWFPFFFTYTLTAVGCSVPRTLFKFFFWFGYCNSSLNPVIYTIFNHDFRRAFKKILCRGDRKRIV

[5] = molecular target: T4, Alpha-2B adrenergic receptor (Rattus norvegicus, UniProt P19328); test: In vitro binding affinity towards alpha-2B adrenergic receptor of rat neonatal lung in radioligand binding assay
T4 sequence (P19328 whole entry): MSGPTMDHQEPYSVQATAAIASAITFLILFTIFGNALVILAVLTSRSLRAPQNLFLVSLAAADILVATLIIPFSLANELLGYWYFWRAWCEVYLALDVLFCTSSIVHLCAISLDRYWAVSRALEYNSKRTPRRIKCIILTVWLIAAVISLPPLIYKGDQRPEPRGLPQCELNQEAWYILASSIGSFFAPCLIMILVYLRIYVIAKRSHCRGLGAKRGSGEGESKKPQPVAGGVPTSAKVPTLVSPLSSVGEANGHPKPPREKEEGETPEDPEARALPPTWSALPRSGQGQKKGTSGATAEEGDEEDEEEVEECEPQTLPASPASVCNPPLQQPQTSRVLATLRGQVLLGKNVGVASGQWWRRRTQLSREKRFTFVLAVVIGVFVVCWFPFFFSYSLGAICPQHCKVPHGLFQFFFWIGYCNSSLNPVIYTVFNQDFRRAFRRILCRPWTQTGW

[6] = molecular target: T5, Alpha-1B adrenergic receptor (Rattus norvegicus) (UniProt P15823); test: Efficacy relative to phenylephrine (PE) constriction of rat spleen containing alpha-1B adrenergic receptor; format: functional, tissue-based; procedure, shortened: as §2
T5 sequence (whole entry): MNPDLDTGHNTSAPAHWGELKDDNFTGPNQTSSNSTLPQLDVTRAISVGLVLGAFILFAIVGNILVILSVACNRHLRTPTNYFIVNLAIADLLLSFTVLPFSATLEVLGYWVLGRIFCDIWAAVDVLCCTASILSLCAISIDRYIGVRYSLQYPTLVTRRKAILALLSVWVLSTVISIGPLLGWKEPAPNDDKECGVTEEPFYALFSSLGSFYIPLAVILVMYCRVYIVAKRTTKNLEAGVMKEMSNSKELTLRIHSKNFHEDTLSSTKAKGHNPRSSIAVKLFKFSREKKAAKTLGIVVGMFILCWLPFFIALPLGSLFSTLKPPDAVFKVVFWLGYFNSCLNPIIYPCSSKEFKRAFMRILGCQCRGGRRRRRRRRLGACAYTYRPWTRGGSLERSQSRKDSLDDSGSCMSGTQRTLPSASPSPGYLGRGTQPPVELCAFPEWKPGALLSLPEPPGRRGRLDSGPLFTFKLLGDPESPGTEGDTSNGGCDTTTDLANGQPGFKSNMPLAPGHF

Canis familiaris [7] = test: Uroselectivity was determined by measuring effective dose required for 5 mmHg increase of intraurethral pressure (IUP) in vivo in dog; format: functional, Canis lupus familiaris; procedure, shortened: as §1
[8] = molecular target: T6, Alpha-1B adrenergic receptor (Mesocricetus auratus, UniProt P18841); test: In vitro binding affinity towards alpha-1B adrenergic receptor of hamster clone in radioligand binding assay; format: single protein
T6 sequence (P18841 whole entry): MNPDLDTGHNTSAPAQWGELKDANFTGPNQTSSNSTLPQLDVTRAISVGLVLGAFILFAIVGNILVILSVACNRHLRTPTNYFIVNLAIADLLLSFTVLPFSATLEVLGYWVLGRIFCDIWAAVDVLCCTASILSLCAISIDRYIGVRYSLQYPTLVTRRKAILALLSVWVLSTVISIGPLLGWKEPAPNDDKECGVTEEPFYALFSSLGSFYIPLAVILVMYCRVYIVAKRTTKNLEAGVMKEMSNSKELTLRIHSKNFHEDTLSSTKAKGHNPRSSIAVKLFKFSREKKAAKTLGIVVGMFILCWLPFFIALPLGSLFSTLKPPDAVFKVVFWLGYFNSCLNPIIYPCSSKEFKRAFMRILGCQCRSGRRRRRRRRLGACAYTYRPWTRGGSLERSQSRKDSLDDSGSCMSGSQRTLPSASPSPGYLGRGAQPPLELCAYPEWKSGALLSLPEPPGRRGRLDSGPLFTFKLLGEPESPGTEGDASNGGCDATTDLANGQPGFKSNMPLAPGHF
Procedure, shortened: (§3)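 Radioligand binding at α1 subtypes: α1A from rat submaxillary gland, α1B hamster clone, α1D rat clone. Run essentially per an earlier method.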

[9] = molecular target: T7, Alpha-1D adrenergic receptor (Rattus norvegicus, UniProt P23944); test: In vitro binding affinity towards alpha-1D adrenergic receptor of rat clone in radioligand binding assay; procedure, shortened: as §3
T7 sequence (P23944 whole entry): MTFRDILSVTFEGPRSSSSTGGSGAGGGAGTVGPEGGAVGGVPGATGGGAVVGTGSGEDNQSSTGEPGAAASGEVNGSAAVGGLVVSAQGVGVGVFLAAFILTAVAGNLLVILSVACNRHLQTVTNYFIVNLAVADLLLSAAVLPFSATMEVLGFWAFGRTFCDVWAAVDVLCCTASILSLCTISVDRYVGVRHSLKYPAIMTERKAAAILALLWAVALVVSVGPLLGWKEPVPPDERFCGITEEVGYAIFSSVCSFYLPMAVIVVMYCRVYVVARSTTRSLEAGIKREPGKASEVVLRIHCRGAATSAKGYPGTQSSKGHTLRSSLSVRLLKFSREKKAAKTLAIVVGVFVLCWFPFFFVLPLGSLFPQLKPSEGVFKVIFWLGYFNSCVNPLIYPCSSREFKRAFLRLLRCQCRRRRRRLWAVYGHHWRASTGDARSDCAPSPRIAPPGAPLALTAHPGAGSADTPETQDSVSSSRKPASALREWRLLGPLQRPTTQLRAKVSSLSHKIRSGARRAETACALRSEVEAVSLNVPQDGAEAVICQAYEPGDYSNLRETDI

[10] = molecular target: T8, Alpha-1A adrenergic receptor (Rattus norvegicus, UniProt P43140); test: In vitro binding affinity towards alpha-1A adrenergic receptor of rat submaxillary gland in radioligand binding assay; procedure, shortened: as §3
T8 sequence (P43140 whole entry): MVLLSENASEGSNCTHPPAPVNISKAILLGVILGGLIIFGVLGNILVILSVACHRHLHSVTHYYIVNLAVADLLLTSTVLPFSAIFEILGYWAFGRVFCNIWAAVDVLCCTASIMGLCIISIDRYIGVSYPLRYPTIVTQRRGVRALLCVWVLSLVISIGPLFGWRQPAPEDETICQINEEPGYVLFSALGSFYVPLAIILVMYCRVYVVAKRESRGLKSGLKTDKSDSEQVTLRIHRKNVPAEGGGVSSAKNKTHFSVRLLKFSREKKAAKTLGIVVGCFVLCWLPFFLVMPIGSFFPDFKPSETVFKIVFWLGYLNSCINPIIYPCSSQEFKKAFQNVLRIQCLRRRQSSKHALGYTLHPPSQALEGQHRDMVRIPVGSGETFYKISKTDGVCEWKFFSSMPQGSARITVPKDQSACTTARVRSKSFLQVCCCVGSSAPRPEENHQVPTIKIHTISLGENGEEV

[11] = molecular target: Alpha adrenergic receptor 1A and 1B (Rattus norvegicus) (UniProt P15823+P43140); test: Selectivity is ratio of pKi (binding affinity) of alpha-1B receptor to that of alpha-1A receptor.; format: protein assay
[12] = molecular target: Alpha adrenergic receptor 1A and 1D (Rattus norvegicus) (UniProt P23944+P43140); test: Selectivity is ratio of pKi (binding affinity) of Alpha-1D to that of alpha1A; format: protein assay
Canis familiaris [13] = organism: Canis familiaris; test: Ratio of MAP ED delta20 to that of IUP ED delta5
[14] = molecular target: T1, Alpha-1A adrenergic receptor (Oryctolagus cuniculus); test: Functional agonism of the compounds to constrict tissue containing the alpha-1A adrenergic receptor in rabbit urethra; format: tissue-based; procedure, shortened: as §2

| Compound | ED delta20 (Canis familiaris [1]) [nM/kg] | Efficacy [2] [%] | Efficacy [3] [%] | Ki [4] [nM] | Ki [5] [nM] | Efficacy [6] [%] | ED delta5 (Canis familiaris [7]) [nM/kg] | Ki [8] [nM] | Ki [9] [nM] | Ki [10] [nM] | Selectivity [11] | Selectivity [12] | Ratio (Canis familiaris [13]) | pD2 [14] |
| --- | --- | --- | --- | --- | --- | --- | --- | --- | --- | --- | --- | --- | --- | --- |
| CS(=O)(=O)Nc1cccc2c1CCCC2c1c[nH]cn1 (stereo unspecified) | 102.3 | 83 | 62 | 105 | 676 |  |  |  |  |  |  |  |  |  |
| CS(=O)(=O)Nc1cccc2c1CCC[C@H]2c1c[nH]cn1 | 48.7 | 84 | 29 |  |  |  |  |  |  |  |  |  |  |  |
| CS(=O)(=O)Nc1cccc2c1OCCC2c1c[nH]cn1 (stereo unspecified) | 163.9 | 88 |  |  |  | 17 |  |  |  |  |  |  |  |  |
| CCS(=O)(=O)Nc1cccc2c1CCC2c1c[nH]cn1 (stereo unspecified) | 5.6 | 87 | 26 |  | 186 |  | 4.4 |  |  |  |  |  |  |  |
| CCS(=O)(=O)Nc1cccc(Cc2c[nH]cn2)c1 | 80 | 80 | 34 | 170 | 977 |  | 12 | 891 | 275 |  |  |  |  |  |
| CC(=O)Nc1cccc2c1CCCC2c1c[nH]cn1 (stereo unspecified) | 220 | 70 | 100 |  | 3020 | 35 |  |  |  |  |  |  |  |  |
| CCS(=O)(=O)Nc1cc(Cl)cc2c1CCCC2c1c[nH]cn1 (stereo unspecified) | 47.7 |  |  |  |  |  | 19.1 | > 10000 |  | 45.7 | > 217 | 8 | 2.5 |  |
| CS(=O)(=O)Nc1cccc2c1CCCC2C1=NCCN1 (stereo unspecified) | 9.2 | 87 |  |  |  |  | 11.9 | 7410 | 4270 | 457 | 20 | 9 | 1.1 | 6.19 |
